Assay [1] has as its system SK-N-MC. Nature of the assay: Ratio of Dp4mT IC50 to compound IC50 for human SK-N-MC cells. The format is functional.
The test system of assay [2] is A549. In words: Ratio of compound IC50 to Dp44mT IC50 for human A549 cells. The format is functional.
Assay [3] deals with DMS-53. In words: Antiproliferative activity at human DMS53 cells after 72 hrs by MTT assay. The class given is functional, cell-based.
The test system of assay [4] is SK-N-MC. Nature of the assay: Antiproliferative activity at human SK-N-MC cells after 72 hrs by MTT assay. The class given is functional, cell-based. For orientation: Tetrazolium assays rely on reduction of a dye to a coloured formazan, in cell work by metabolically active cells.
Assay [5] has as its system MRC5. In words: Antiproliferative activity at human MRC5 cells after 72 hrs by MTT assay. The class given is functional, cell-based. The settings on record: MRC5, 72 h.
Assay [6] has as its system SK-N-MC. Nature of the assay: Inhibition to 59Fe uptake from 59Fe-transferrin in human SK-N-MC cells at 25 uM after 3 hrs. The format is functional. The arrangement: scale not given: the % may be the effect or the level left. The method, boiled down:
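SK-N-MC cells labeled with 59Fe-transferrin (0.75 μM) for 3 h/37 °C with or without chelators (25 μM). Cells washed four times on ice with ice-cold PBS. Internalized 59Fe separated with Pronase (1 mg/mL) and expressed as % of control. Mean ± SD of three experiments.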

For assay [7], the system named is A549. In words: Antiproliferative activity at human A549 cells after 72 hrs by MTT assay. The format is functional, cell-based. Particulars: Homo sapiens, A549, 72 h.
Assay [8] relates to SK-N-MC. Nature of the assay: Induction of 59Fe mobilization in human SK-N-MC cells at 25 uM after 3 hrs by gamma-scintillation counter. The format is functional. The method, boiled down:
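SK-N-MC cells prelabeled with 59Fe-transferrin (0.75 μM) for 3 h/37 °C, then washed four times on ice with ice-cold PBS. Cells reincubated with or without chelators (25 μM) for 3 h/37 °C. Released 59Fe given as % of cellular 59Fe. Mean ± SD of three experiments.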

For assay [9], the system named is SK-N-MC. In words: Inhibition to 59Fe uptake from 59Fe-transferrin in human SK-N-MC cells at 25 uM after 3 hrs relative to Dp4eT.

The structures appear in SMILES notation.

In the case of `CN(C(=S)NN=C(c1ccccn1)c1ccccn1)C1CCCCC1`, the “Ratio IC50” value in [1] is reported as 23; in assay [2], 5. Also, the IC50 in [3] (dms-53) turned out to be 8 nM; in assay [4], 13 nM.
In assay [4], `CCN(C)C(=S)N/N=C(\c1ccccc1)c1ccccn1` registered an IC50 of 6 nM.
On to `CC(=O)N(O)CCCCCNC(=O)CCC(=O)N(O)CCCCCNC(=O)CCC(=O)N(O)CCCCCN` [DEFEROXAMINE], for which the IC50 in [5] is over 10000 nM; in assay [3] (Homo sapiens, DMS-53, 72 h), 10000 nM; in [7], 7500 nM. In addition, the Activity in [6] is 84%; in assay [8], 15.2%.
Take `CN(C(=S)NN=C(c1ccccn1)c1ccccn1)c1ccccc1`: in assay [4], the IC50 amounted to 6 nM.
Same read-out and setting: in the case of `CCN(CC)C(=S)N/N=C(\c1ccccc1)c1ccccn1` it was 11 nM.
With `CCN(CC)C(=S)NN=C(c1ccccn1)c1ccccn1`, the Ratio in [9] is reported as 2. The same molecule returned an IC50 in assay [4] of 5 nM.
`COc1cc([C@@H]2c3cc4c(cc3[C@@H](O[C@@H]3O[C@@H]5CO[C@@H](C)O[C@H]5[C@H](O)[C@H]3O)[C@H]3COC(=O)[C@H]23)OCO4)cc(OC)c1O` [ETOPOSIDE]: the half-inhibitory concentration (IC50) worked out at 1500 nM in [3] (Homo sapiens, DMS-53, 72 h) and 800 nM in assay [7].

As usually defined, the IC50 is the point on the concentration scale where inhibition reaches its midpoint.

The values are drawn from ChEMBL document CHEMBL2203173 (J Med Chem, 2012).
